The subject of data set [1] is Mus musculus. The data set is described as follows: Anticonvulsant activity in CF1 mouse assessed as inhibition of maximal electroshock-induced seizures at 30 mg/kg, ip after 4 hrs. The format is functional, organism-based. Also noted: dose 30 mg/kg. In a few lines: (§1)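 Male albino CF#1 mice (18–25.5 g), compound suspended in 0.5% methylcellulose, given ip 0.5 h or 4 h before test. Eyes treated with 0.5% tetracaine HCl in saline; corneal-type MES at 60 Hz, 50 mA for 0.2 s; protection scored as animals protected/tested.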

In data set [2] the test system is Mus musculus. Nature of the data set: Anticonvulsant activity in CF1 mouse assessed as inhibition of maximal electroshock-induced seizures at 30 mg/kg, ip after 0.5 hrs. Type of data set: functional, organism-based. The arrangement: dose 30 mg/kg. The gist of the method:
as §1
For orientation: In the maximal electroshock model the usual endpoint is tonic extension of the hind limbs.

For a further data set, the system named is Pseudomonas aeruginosa. Nature of the data set: Antibacterial activity against Pseudomonas aeruginosa ATCC 27853 after 24 hrs by broth microdilution method. Type of data set: functional. The conditions noted are these: ATCC 27853, 24 h. In a few lines: (§2)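 Broth microdilution in Mueller Hinton broth; compound stocks in DMSO, diluted into test medium. Plates incubated at 35 °C and read visually after 24 h. MIC taken as lowest concentration preventing visible growth. Ampicillin reference.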

In data set [3] the test system is Mus musculus. Nature of the data set: Anticonvulsant activity in CF1 mouse assessed as inhibition of maximal electroshock-induced seizures at 300 mg/kg, ip after 0.5 hrs. Type of data set: functional, organism-based. Also noted: dose 300 mg/kg. The gist of the method:
as §1

For a further data set, the system named is Staphylococcus aureus. The data set is described as follows: Antibacterial activity against Staphylococcus aureus ATCC 25923 after 24 hrs by broth microdilution method. Type of data set: functional. The settings on record: ATCC 25923, 24 h. In a few lines:
as §2
(In general: In broth dilution the organism is exposed to a series of concentrations in liquid medium.)

Data set [4] has as its system Mus musculus. Nature of the data set: Neurotoxicity in CF1 mouse assessed as mortality at 300 mg/kg, ip after 4 hrs by rotarod test. The format is toxicity, organism-based. The arrangement: dose 300 mg/kg, route intraperitoneal. The settings on record: in vivo. In a few lines:
(§3)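 Male albino CF#1 mice (18–25.5 g), free access to food and water except during testing, under NINDS Anticonvulsant Screening Program procedures. Compounds were suspended in 0.5% methylcellulose and given ip. Neurotoxicity was scored by rotarod 0.5 h and 4 h after dosing, at screening doses of 30, 100 or 300 mg/kg. Results are reported as affected/tested animals.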
On the technique in general: Falling from the rotarod earlier than controls is read as motor impairment.

For data set [5], the system named is Mus musculus. The data set is described as follows: Neurotoxicity in CF1 mouse at 300 mg/kg, ip after 4 hrs by rotarod test. The format is toxicity, organism-based. Also noted: dose 300 mg/kg, route intraperitoneal. The settings on record: in vivo. In a few lines:
(§4)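 Male albino CF#1 mice (18–25.5 g) dosed ip with compound suspended in 0.5% methylcellulose, 0.5 h or 4 h before testing; neurotoxicity assessed by rotarod, scored as number toxic/number tested.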

For data set [6], the system named is Mus musculus. Nature of the data set: Neurotoxicity in CF1 mouse at 100 mg/kg, ip after 4 hrs by rotarod test. The format is toxicity, organism-based. The settings on record: in vivo. Also noted: dose 100 mg/kg, route intraperitoneal. In a few lines: as §4
The next data set has as its system Enterococcus faecalis. Nature of the data set: Antibacterial activity against Enterococcus faecalis ATCC 29212 after 24 hrs by broth microdilution method. Type of data set: functional. The settings on record: ATCC 29212, 24 h. In a few lines: as §2
A further data set concerns Escherichia coli. The data set is described as follows: Antibacterial activity against Escherichia coli ATCC 25922 after 24 hrs by broth microdilution method. The format is functional. The settings on record: ATCC 25922, 24 h. The gist of the method:
as §2

A further data set has as its system Pichia kudriavzevii. The data set is described as follows: Antifungal activity against Candida krusei ATCC 6258 after 48 hrs by broth microdilution method. The conditions noted are these: ATCC 6258, 48 h. The format is functional.
The subject of data set [7] is Mus musculus. Nature of the data set: Anticonvulsant activity in CF1 mouse assessed as inhibition of maximal electroshock-induced seizures at 100 mg/kg, ip after 0.5 hrs. Also noted: dose 100 mg/kg. The format is functional, organism-based. The gist of the method: as §1
For data set [8], the system named is Mus musculus. Nature of the data set: Neurotoxicity in CF1 mouse at 30 mg/kg, ip after 4 hrs by rotarod test. Type of data set: toxicity, organism-based. The arrangement: dose 30 mg/kg, route intraperitoneal. The conditions noted are these: in vivo. The gist of the method:
as §4

Data set [9] relates to Mus musculus. Nature of the data set: Neurotoxicity in CF1 mouse at 100 mg/kg, ip after 0.5 hrs by rotarod test. The settings on record: in vivo. Type of data set: toxicity, organism-based. The arrangement: dose 100 mg/kg, route intraperitoneal. In a few lines:
as §4

Data set [10] deals with Mus musculus. The data set is described as follows: Neurotoxicity in CF1 mouse assessed as hyperactivity at 300 mg/kg, ip after 0.5 hrs by rotarod test. The format is toxicity, organism-based. The arrangement: dose 300 mg/kg, route intraperitoneal. The conditions noted are these: in vivo.
The test system of data set [11] is Mus musculus. The data set is described as follows: Neurotoxicity in CF1 mouse at 30 mg/kg, ip after 0.5 hrs by rotarod test. Type of data set: toxicity, organism-based. Also noted: dose 30 mg/kg, route intraperitoneal. The settings on record: in vivo. The gist of the method:
as §4

Data set [12] concerns Mus musculus. Nature of the data set: Neurotoxicity in CF1 mouse assessed as ability to grasp rotarod at 300 mg/kg, ip after 4 hrs by rotarod test. Type of data set: toxicity, organism-based. The arrangement: dose 300 mg/kg, route intraperitoneal. The settings on record: in vivo. In a few lines:
as §3

The subject of a further data set is Candida parapsilosis. The data set is described as follows: Antifungal activity against Candida parapsilosis ATCC 22019 after 48 hrs by broth microdilution method. Type of data set: functional. The conditions noted are these: Lodderomyces parapsilosis, ATCC 22019, 48 h.
The test system of data set [13] is Mus musculus. Nature of the data set: Neurotoxicity in CF1 mouse assessed as mortality at 300 mg/kg, ip after 0.5 hrs by rotarod test. The format is toxicity, organism-based. Also noted: dose 300 mg/kg, route intraperitoneal. The conditions noted are these: in vivo. In a few lines: as §3
Data set [14] concerns Mus musculus. Nature of the data set: Neurotoxicity in CF1 mouse assessed as ability to grasp rotarod at 300 mg/kg, ip after 0.5 hrs by rotarod test. Also noted: dose 300 mg/kg, route intraperitoneal. The conditions noted are these: in vivo. The format is toxicity, organism-based. In a few lines:
as §4

Data set [15] has as its system Mus musculus. The data set is described as follows: Neurotoxicity in CF1 mouse assessed as muscle spasms at 300 mg/kg, ip after 0.5 hrs by rotarod test. The format is toxicity, organism-based, Muscle tissue. Also noted: dose 300 mg/kg, route intraperitoneal. The conditions noted are these: in vivo.
Data set [16] concerns Rattus norvegicus. Nature of the data set: Neurotoxicity in Sprague-Dawley rat at 30 mg/kg, po after 1 hr by rotarod test. The format is toxicity, organism-based. The arrangement: dose 30 mg/kg, route oral. The conditions noted are these: in vivo.
Data set [17] deals with Rattus norvegicus. The data set is described as follows: Neurotoxicity in Sprague-Dawley rat at 30 mg/kg, po after 0.25 hrs by rotarod test. The conditions noted are these: in vivo. Also noted: dose 30 mg/kg, route oral. The format is toxicity, organism-based.
In data set [18] the test system is Rattus norvegicus. Nature of the data set: Neurotoxicity in Sprague-Dawley rat at 30 mg/kg, po after 2 hrs by rotarod test. Type of data set: toxicity, organism-based. The conditions noted are these: in vivo. Also noted: dose 30 mg/kg, route oral.
Data set [19] concerns Rattus norvegicus. Nature of the data set: Neurotoxicity in Sprague-Dawley rat at 30 mg/kg, po after 4 hrs by rotarod test. The format is toxicity, organism-based. The arrangement: dose 30 mg/kg, route oral. The conditions noted are these: in vivo.
Data set [20] has as its system Mus musculus. Nature of the data set: Anticonvulsant activity in CF1 mouse assessed as inhibition of maximal electroshock-induced seizures at 300 mg/kg, ip after 4 hrs. Type of data set: functional, organism-based. The arrangement: dose 300 mg/kg. In a few lines: as §1
Data set [21] relates to Rattus norvegicus. The data set is described as follows: Anticonvulsant activity in Sprague-Dawley rat assessed as inhibition of maximal electroshock-induced seizures at 30 mg/kg, po after 0.25 hrs. The format is functional, organism-based. Also noted: dose 30 mg/kg. In a few lines:
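Male albino Sprague-Dawley rats (105–130 g) given a single oral 30 mg/kg dose suspended in 0.5% methylcellulose; MES (60 Hz, 150 mA, 0.2 s, tetracaine-anesthetized eyes) at 0.25, 0.5, 1, 2 and 4 h; 4 rats per time point; scored protected/tested.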

The test system of data set [22] is Rattus norvegicus. The data set is described as follows: Neurotoxicity in Sprague-Dawley rat at 30 mg/kg, po after 0.5 hrs by rotarod test. The format is toxicity, organism-based. The arrangement: dose 30 mg/kg, route oral. The settings on record: in vivo.

Values after ≈ are worked out from the molar mass of the structure shown. Active and inactive are the calls of the source. The calls are words filed in the database; no cut-off is given here.

A word on the MIC: it is the lowest concentration that inhibits growth of the organism. The low end stands for a more susceptible organism, the high end for a less susceptible organism. For the molecule `CCCCC(=O)OC(Cn1ccnc1)c1ccc2ccccc2c1` (stereo unspecified), the inhibition entry in the data set with Mus musculus [1] is “inactive”. For the same molecule, the inhibition result with Mus musculus [2], in the data set with Mus musculus [3] and in the data set on Mus musculus [7] was “Active” each time. Further, the MIC in the data set with Pseudomonas aeruginosa is above 1020 µg/mL; against Staphylococcus aureus it was 8 µg/mL (≈ 24.8 µM); in the data set with Enterococcus faecalis, 32 µg/mL (≈ 99.3 µM); in the data set on Escherichia coli, above 1020 µg/mL; in the data set on Pichia kudriavzevii, 128 µg/mL (≈ 397 µM); against Candida parapsilosis, 128 µg/mL (≈ 397 µM). Moreover, the Activity result was “Toxic” with Mus musculus [4]; “Toxic” in the data set on Mus musculus [5]; “Non-toxic” in the data set with Mus musculus [6]; “Non-toxic” with Mus musculus [8]; “Non-toxic” in the data set on Mus musculus [9]; “Toxic” with Mus musculus [10]. In addition, the figures for the Activity entry in the data set on Mus musculus [11] and in the data set with Mus musculus [12] were “Non-toxic” and “Toxic”, respectively.

Turning to `CC(C)C(=O)OC(Cn1ccnc1)c1ccc2ccccc2c1` (stereo unspecified), the Activity result with Mus musculus [13] is “Toxic”; with Mus musculus [14], “Toxic”; in the data set on Mus musculus [5], “Non-toxic”; in the data set with Mus musculus [15], “Toxic”; in the data set on Mus musculus [6] it was “Non-toxic”; with Rattus norvegicus [16], “Non-toxic”. Further, the Activity entry with Rattus norvegicus [17], in the data set with Rattus norvegicus [18], with Rattus norvegicus [19], in the data set on Mus musculus [8], in the data set on Mus musculus [11] and in the data set with Rattus norvegicus [22] was “Non-toxic” each time. The inhibition result with Mus musculus [1] and in the data set on Rattus norvegicus [21] was “inactive” in each case. Moreover, the inhibition entry in the data set on Mus musculus [2], with Mus musculus [7] and with Mus musculus [20] was “Active” each time. Besides, the MIC against Pseudomonas aeruginosa is above 1020 µg/mL; against Staphylococcus aureus, 16 µg/mL (≈ 51.9 µM); in the data set with Enterococcus faecalis, 128 µg/mL (≈ 415 µM); against Escherichia coli, above 1020 µg/mL; with Pichia kudriavzevii, 256 µg/mL (≈ 830 µM); in the data set with Candida parapsilosis, 256 µg/mL (≈ 830 µM).

These data come from ChEMBL document CHEMBL1156239, “Synthesis, anticonvulsant and antimicrobial activities of some new 2-acetylnaphthalene derivatives” (Bioorg Med Chem, 2010).
